Measured values as given in publication PMC3165084 (Leukemia, 2011).
“And” between values parts separate entries of the source, which are not always exact repeats. Equal values may be shown once. Marks after values point to notes of the source that are not given here.

How the values were obtained:
[1] = system: solid tumor; conditions: 900 mg bid dose level, week-on, week-off; ref [7]; cited from earlier work
[2] = system: myeloid and lymphoid leukemias; conditions: ref [2], cited from earlier work
[3] = system: farnesyl transferase; conditions: correlative studies in patients; ref [6]–[8]; cited from earlier work
[4] = system: MDS; conditions: above 400 mg bid, 21-day bid dosing; ref [6]; cited from earlier work
[5] = system: acute myeloid leukemia (AML); test: Phase 1 dose escalation: clinical response; type: in vivo, human
Method in brief: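 Bone marrow aspiration and biopsy were done within two weeks before therapy and repeated on days 26–28 of each 28-day cycle. Blood counts were taken at least weekly. Response was scored by International Working Group criteria. Intra-patient escalation was allowed if no CR after cycle 1. Patients without PR or clinical improvement after 6 cycles were deemed treatment failures.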

[6] = system: advanced cancer; conditions: 5-day, every 12 hour dosing; highest dose level 1300 mg twice daily for five days; ref [4]; cited from earlier work
[7] = system: patients with acute myeloid leukemia (AML); test: Phase 1 dose escalation, week-on week-off oral tipifarnib: toxicity, DLT and MTD; type: in vivo, human
Method in brief: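 Adult patients with AML (M3 excluded) received oral test compound twice daily on days 1–7 and 15–21 of 28-day cycles in 3+3 cohorts. AEs were graded by NCI CTCAE v3.0 from clinic review and patient diaries. DLT was any possibly drug-related […] nonhematologic toxicity (excluding palliated GI events and corrected electrolytes), or non-reversible grade 4 hematologic toxicity without blasts. MTD was ≤1 of 6 with DLT in cycle 1.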

[8] = system: previously untreated AML or MDS; conditions: 600 mg bid, 21 day schedule, older patients with previously untreated AML or MDS; ref [5]; cited from earlier work
[9] = Plasma pharmacokinetics of tipifarnib, LCMS/MS, non-compartmental analysis; type: in vivo, human
[10] = 1200 mg bid, Subsequent courses
[11] = AUC12h Day 5 / AUC12h Day 1, 1400 mg bid
[12] = Day 1, 1200 mg, plasma, individual subjects 4-10
[13] = Day 1, 1400 mg, plasma, individual subjects 1-3
[14] = Day 5, 1200 mg bid, plasma, individual subjects 4-10

## Cn1cncc1[C@@](N)(c1ccc(Cl)cc1)c1ccc2c(c1)c(-c1cccc(Cl)c1)cc(=O)n2C [tipifarnib, Tipifarnib]
[1]
  DLT: grade 3 fatigue
[2]; 100 mg bid, 21-day continuous dosing
  response at lowest dose level: a CR at the lowest dose level
[2]; 34 patients, 21-day continuous dosing schedule
  overall response rate: 29%
[3]
  duration of farnesyl transferase inhibition after administration: seven days
[4]
  dose limiting toxicities: headache, fatigue, confusion, and vision changes
[5]; 800 mg bid
  Responses: 1 CMML patient cleared leukemic blasts
[5]; 800 mg bid, one patient, over 3 cycles
  marrow blasts, change: from 36% to 10%
[5]; 1000 mg bid
  Responses: 1 CR went to transplant
[5]; 1200 mg bid
  Responses: 2 CRs, 1 marrow response (from 50%-7% blasts)
[5]; 1200 mg bid, individual CR patients
  duration of CR: one month
[5]; 1400 mg bid
  Responses: minor responses
[5]; 1400 mg bid, two patients
  decrease of bone marrow blasts: ≥ 50%
[5]; all dose levels, 44 patients, 1000 mg and 1200 mg bid
  complete remissions (CR) seen: 3
[5]; expansion group, 7 patients at MTD 1200 mg bid
  complete responses in expansion group: no complete responses
[5]; lower dose levels (below 1000 mg bid)
  formal responses: No formal responses
[6]
  protocol-defined maximum tolerated dose (MTD): not achieved
[7]; 400 mg bid
  # DLTs: 1
  DLT descriptions: hepatic
[7]; 1200 mg bid
  # DLTs: 1
  DLT descriptions: renal
[7]; 1200 mg bid, Course 1
  ALT, SGPT toxicity, Grade 2: 2
  Anorexia, Grade 2: 2
  Bilirubin toxicity, Grade 2: 2
  Creatinine toxicity, Grade 2: 2
  Creatinine toxicity, Grade 3: 1
  Dehydration, Grade 2: 1
  Fatigue, Grade 2: 3
  Hypoalbuminemia, Grade 2: 2
  Nausea, Grade 2: 1
  Nausea, Grade 3: 1
  Rash / desquamination, Grade 2: 1
  Vomiting, Grade 2: 2
[7]; [10]
  ALT, SGPT toxicity, Grade 3: 1
  AST, SGOT toxicity, Grade 2: 1
  Anorexia, Grade 2: 1
  Ataxia, Grade 3: 1
  Bilirubin toxicity, Grade 2: 1
  Constipation, Grade 2: 1
  Creatinine toxicity, Grade 2: 3
  Fatigue, Grade 3: 2
  Febrile neutropenia, Grade 3: 1
  Hyperglycemia, Grade 2: 2
  Hypoalbuminemia, Grade 2: 2
  Nausea, Grade 2: 2
  Restless leg syndrome, Grade 2: 1
  Syncope (fainting), Grade 3: 1
  Vomiting, Grade 2: 2
  Weight loss, Grade 2: 1
[7]; 1400 mg bid
  # DLTs: 2
  DLT descriptions: renal
[7]; 1600 mg bid
  # DLTs: 2 ^*
  DLT descriptions: hepatic, renal ^*
[7]; oral twice daily, days 1–7 and 15–21 of each 28-day cycle, first-cycle DLT
  maximum tolerated dose (MTD): 1200 mg bid
[8]
  partial response, patients: 10%
[9]; AUC12h Day 5 / AUC12h Day 1, 1200 mg bid
  Accumulation Index, median: 1.2 and 1.23
[9]; AUC12h Day 5 / AUC12h Day 1, 1200 mg bid, individual subjects 4-10
  Accumulation Index: 1.23 and 0.91 and 2.40 and 1.55
[9]; [11]
  Accumulation Index, high: 1.37
  Accumulation Index, low: 0.97
  Accumulation Index, median: 1.17
[9]; AUC12h Day 5 / AUC12h Day 1, 1400 mg bid, individual subjects 1-3
  Accumulation Index: 1.37 and 0.97
[9]; Day 1, 1200 mg, plasma
  Cmin, high: 402 ng/mL
  Cmin, low: 82 ng/mL
  Cmin, median: 166 ng/mL
[9]; [12]
  AUC12h: 3905 ng·h/mL
  Cmax: 804 ng/mL and 1180 ng/mL and 479 ng/mL and 2300 ng/mL
  Cmin: 132 ng/mL and 339 ng/mL and 166 ng/mL and 82 ng/mL and 402 ng/mL
  Tmax: 3.0 h
[9]; Day 1, 1400 mg, plasma
  Cmin, low: 145 ng/mL
  Cmin, median: 237 ng/mL
[9]; [13]
  Cmin: 329 ng/mL and 145 ng/mL
  Tmax: 3.2 h
[9]; [14]
  AUC12h: 4815 ng·h/mL and 7001 ng·h/mL and 7787 ng·h/mL and 9221 ng·h/mL
  Cmax: 1880 ng/mL and 2490 ng/mL and 1020 ng/mL
  Cmin: 97 ng/mL and 204 ng/mL and 234 ng/mL and 283 ng/mL and 166 ng/mL and 113 ng/mL and 101 ng/mL
  Tmax: 3.0 h and 3.1 h and 2.8 h
[9]; Day 5, 1400 mg bid, plasma, individual subjects 1-3
  Cmin: 781 ng/mL and 170 ng/mL
[9]; at 1200 and 1400 mg bid
  tipifarnib accumulation between days 1 and 5: relatively modest
[9]; human, plasma, oral, 1200 mg, AUC12h, high, Day 1, 1200 mg, plasma
  AUC(0-t): 15700 ng·h/mL
[9]; human, plasma, oral, 1200 mg, AUC12h, high, Day 5, 1200 mg bid, plasma
  AUC(0-t): 14200 ng·h/mL
[9]; human, plasma, oral, 1200 mg, AUC12h, low, Day 1, 1200 mg, plasma
  AUC(0-t): 3240 ng·h/mL
[9]; human, plasma, oral, 1200 mg, AUC12h, low, Day 5, 1200 mg bid, plasma
  AUC(0-t): 4620 ng·h/mL
[9]; human, plasma, oral, 1200 mg, AUC12h, median, Day 1, 1200 mg, plasma
  AUC(0-t): 4740 ng·h/mL
[9]; human, plasma, oral, 1200 mg, AUC12h, median, Day 5, 1200 mg bid, plasma
  AUC(0-t): 7370 ng·h/mL
[9]; human, plasma, oral, 1200 mg, Cmax, high, Day 1, 1200 mg, plasma
  Cmax: 3160 ng/mL
[9]; human, plasma, oral, 1200 mg, Cmax, high, Day 5, 1200 mg bid, plasma
  Cmax: 2500 ng/mL
[9]; human, plasma, oral, 1200 mg, Cmax, low, Day 1, 1200 mg, plasma
  Cmax: 404 ng/mL
[9]; human, plasma, oral, 1200 mg, Cmax, low, Day 5, 1200 mg bid, plasma
  Cmax: 762 ng/mL
[9]; human, plasma, oral, 1200 mg, Cmax, median, Day 1, 1200 mg, plasma
  Cmax: 906 ng/mL
[9]; human, plasma, oral, 1200 mg, Cmax, median, Day 5, 1200 mg bid, plasma
  Cmax: 1210 ng/mL
[9]; human, plasma, oral, 1200 mg, Cmin, high, Day 5, 1200 mg bid, plasma
  concentration at 5 day: 283 ng/mL
[9]; human, plasma, oral, 1200 mg, Cmin, low, Day 5, 1200 mg bid, plasma
  concentration at 5 day: 97 ng/mL
[9]; human, plasma, oral, 1200 mg, Cmin, median, Day 5, 1200 mg bid, plasma
  concentration at 5 day: 166 ng/mL
[9]; human, plasma, oral, 1200 mg, Tmax, high, Day 1, 1200 mg, plasma
  Tmax: 3 h
[9]; human, plasma, oral, 1200 mg, Tmax, high, Day 5, 1200 mg bid, plasma
  Tmax: 5 h
[9]; human, plasma, oral, 1200 mg, Tmax, low, Day 1, 1200 mg, plasma
  Tmax: 2 h
[9]; human, plasma, oral, 1200 mg, Tmax, low, Day 5, 1200 mg bid, plasma
  Tmax: 1 h
[9]; human, plasma, oral, 1200 mg, Tmax, median, Day 1, 1200 mg, plasma
  Tmax: 2.1 h
[9]; human, plasma, oral, 1200 mg, Tmax, median, Day 5, 1200 mg bid, plasma
  Tmax: 3 h
[9]; human, plasma, oral, 1400 mg, AUC12h, high, Day 1, 1400 mg, plasma
  AUC(0-t): 18700 ng·h/mL
[9]; human, plasma, oral, 1400 mg, AUC12h, high, Day 5, 1400 mg bid, plasma
  AUC(0-t): 25600 ng·h/mL
[9]; human, plasma, oral, 1400 mg, AUC12h, low, Day 1, 1400 mg, plasma
  AUC(0-t): 8950 ng·h/mL
[9]; human, plasma, oral, 1400 mg, AUC12h, low, Day 5, 1400 mg bid, plasma
  AUC(0-t): 8710 ng·h/mL
[9]; human, plasma, oral, 1400 mg, AUC12h, median, Day 1, 1400 mg, plasma
  AUC(0-t): 13800 ng·h/mL
[9]; human, plasma, oral, 1400 mg, AUC12h, median, Day 5, 1400 mg bid, plasma
  AUC(0-t): 17100 ng·h/mL
[9]; human, plasma, oral, 1400 mg, Cmax, high, Day 1, 1400 mg, plasma
  Cmax: 4240 ng/mL
[9]; human, plasma, oral, 1400 mg, Cmax, high, Day 5, 1400 mg bid, plasma
  Cmax: 3890 ng/mL
[9]; human, plasma, oral, 1400 mg, Cmax, low, Day 1, 1400 mg, plasma
  Cmax: 1690 ng/mL
[9]; human, plasma, oral, 1400 mg, Cmax, low, Day 5, 1400 mg bid, plasma
  Cmax: 1370 ng/mL
[9]; human, plasma, oral, 1400 mg, Cmax, median, Day 1, 1400 mg, plasma
  Cmax: 3920 ng/mL
[9]; human, plasma, oral, 1400 mg, Cmax, median, Day 5, 1400 mg bid, plasma
  Cmax: 2630 ng/mL
[9]; human, plasma, oral, 1400 mg, Cmin, high, Day 1, 1400 mg, plasma
  concentration at 12 h: 329 ng/mL
[9]; human, plasma, oral, 1400 mg, Cmin, high, Day 5, 1400 mg bid, plasma
  concentration at 5 day: 781 ng/mL
[9]; human, plasma, oral, 1400 mg, Cmin, low, Day 5, 1400 mg bid, plasma
  concentration at 5 day: 170 ng/mL
[9]; human, plasma, oral, 1400 mg, Cmin, median, Day 5, 1400 mg bid, plasma
  concentration at 5 day: 476 ng/mL
[9]; human, plasma, oral, 1400 mg, Tmax, high, Day 1, 1400 mg, plasma
  Tmax: 3.2 h
[9]; human, plasma, oral, 1400 mg, Tmax, high, Day 5, 1400 mg bid, plasma
  Tmax: 5 h
[9]; human, plasma, oral, 1400 mg, Tmax, low, Day 1, 1400 mg, plasma
  Tmax: 2 h
[9]; human, plasma, oral, 1400 mg, Tmax, low, Day 5, 1400 mg bid, plasma
  Tmax: 3 h
[9]; human, plasma, oral, 1400 mg, Tmax, median, Day 1, 1400 mg, plasma
  Tmax: 3.1 h
[9]; human, plasma, oral, 1400 mg, Tmax, median, Day 5, 1400 mg bid, plasma
  Tmax: 4 h
[9]; human, plasma, oral, median AUC12h, remaining patients, day 1
  AUC(0-t): 7580 ng·h/mL
[9]; human, plasma, oral, median AUC12h, remaining patients, day 5
  AUC(0-t): 4320 ng·h/mL
[9]; human, plasma, oral, median AUC12h, two patients with decreased blasts, day 1
  AUC(0-t): 16300 ng·h/mL
[9]; human, plasma, oral, median AUC12h, two patients with decreased blasts, day 5
  AUC(0-t): 13200 ng·h/mL
[9]; human, plasma, oral, median Cmax, remaining patients, day 1
  Cmax: 1290 ng/mL
[9]; human, plasma, oral, median Cmax, remaining patients, day 5
  Cmax: 881 ng/mL
[9]; human, plasma, oral, median Cmax, two patients with decreased blasts, day 1
  Cmax: 2440 ng/mL
[9]; human, plasma, oral, median Cmax, two patients with decreased blasts, day 5
  Cmax: 2550 ng/mL
[9]; on both day 1 and day 5
  fold higher median AUC and Cmax in the two patients with decreased blasts vs median of the non-responders: 2–3 fold
[9]; present data taken together with earlier studies
  pharmacokinetic behavior (dose linearity): linear up to doses as high as 1400 mg bid
